Results taken from ChEMBL document CHEMBL4304816, “A Novel Biphenyl-based Chemotype of Retinoid X Receptor Ligands Enables Subtype and Heterodimer Preferences” (ACS Med Chem Lett, 2019).
In brackets after ≈: the same amount, converted by molar mass. One block for each molecule: values may come before it. Activity calls are given as the source filed them. The rule behind the calls is not given here.

Legend:
[1] = target: T1, Retinoic acid receptor RXR-alpha (Homo sapiens, UniProt P19793); test: Agonist activity at Gal4-LBD fused RXRalpha (unknown origin) expressed in HEK293T cells after 14 to 16 hrs by dual-Glo luciferase assay; assay type: cell-based
T1 sequence (P19793 whole entry): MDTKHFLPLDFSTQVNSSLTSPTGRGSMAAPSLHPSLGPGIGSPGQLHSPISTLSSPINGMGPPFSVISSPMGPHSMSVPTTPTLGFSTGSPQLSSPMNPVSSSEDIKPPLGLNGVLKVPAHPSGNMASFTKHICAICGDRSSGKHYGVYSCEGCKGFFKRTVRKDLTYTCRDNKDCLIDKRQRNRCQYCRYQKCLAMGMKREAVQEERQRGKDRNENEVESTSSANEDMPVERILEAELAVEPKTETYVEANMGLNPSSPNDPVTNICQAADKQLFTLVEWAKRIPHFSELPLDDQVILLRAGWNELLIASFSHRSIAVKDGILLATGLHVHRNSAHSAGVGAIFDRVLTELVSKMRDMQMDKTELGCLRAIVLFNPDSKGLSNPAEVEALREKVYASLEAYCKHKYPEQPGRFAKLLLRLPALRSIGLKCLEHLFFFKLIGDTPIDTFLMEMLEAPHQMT
Procedure, shortened: (§1)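 Gal4-hybrid RXRα/β/γ reporter gene assays in HEK293T cells. Fold activation is the maximal fold activation versus 0.1% DMSO.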

[2] = target: T2, Retinoic acid receptor RXR-beta (Homo sapiens, UniProt P28702); test: Agonist activity at Gal4-LBD fused RXRbeta (unknown origin) expressed in HEK293T cells after 14 to 16 hrs by dual-Glo luciferase assay; assay type: cell-based; procedure, shortened: as §1
T2 sequence (P28702 whole entry): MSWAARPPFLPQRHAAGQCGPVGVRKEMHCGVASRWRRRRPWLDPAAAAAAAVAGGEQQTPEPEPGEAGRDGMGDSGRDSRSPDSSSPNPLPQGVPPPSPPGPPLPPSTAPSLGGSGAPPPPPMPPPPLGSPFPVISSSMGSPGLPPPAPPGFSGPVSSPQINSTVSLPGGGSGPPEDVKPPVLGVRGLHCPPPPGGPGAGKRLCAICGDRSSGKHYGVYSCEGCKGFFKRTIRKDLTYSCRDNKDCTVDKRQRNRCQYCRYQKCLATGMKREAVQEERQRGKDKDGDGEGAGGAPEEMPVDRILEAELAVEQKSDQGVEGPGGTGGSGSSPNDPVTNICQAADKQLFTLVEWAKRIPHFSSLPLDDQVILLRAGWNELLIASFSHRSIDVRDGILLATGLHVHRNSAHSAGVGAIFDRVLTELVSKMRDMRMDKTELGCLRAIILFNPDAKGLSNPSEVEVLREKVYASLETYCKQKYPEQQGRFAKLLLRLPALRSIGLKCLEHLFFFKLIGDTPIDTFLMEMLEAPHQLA

[3] = target: T3, Retinoic acid receptor RXR-gamma (Homo sapiens, UniProt P48443); test: Agonist activity at Gal4-LBD fused RXRgamma (unknown origin) expressed in HEK293T cells after 14 to 16 hrs by dual-Glo luciferase assay; assay type: cell-based; procedure, shortened: as §1
T3 sequence (P48443 whole entry): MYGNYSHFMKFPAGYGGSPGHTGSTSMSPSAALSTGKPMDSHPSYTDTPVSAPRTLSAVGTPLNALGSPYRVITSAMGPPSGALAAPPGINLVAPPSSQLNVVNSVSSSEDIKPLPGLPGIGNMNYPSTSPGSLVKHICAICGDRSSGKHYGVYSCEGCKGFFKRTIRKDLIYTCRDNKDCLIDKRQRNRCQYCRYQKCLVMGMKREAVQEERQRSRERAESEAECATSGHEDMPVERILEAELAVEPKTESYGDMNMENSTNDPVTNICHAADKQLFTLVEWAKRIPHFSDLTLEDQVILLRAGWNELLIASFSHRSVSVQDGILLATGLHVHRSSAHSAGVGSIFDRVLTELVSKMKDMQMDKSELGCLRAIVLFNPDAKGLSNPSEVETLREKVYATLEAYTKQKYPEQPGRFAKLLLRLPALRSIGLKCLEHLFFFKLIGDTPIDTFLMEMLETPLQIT

[4] = target: T4, Retinoic acid receptor RXR-alpha (Homo sapiens) (UniProt P19793); test: Agonist activity at Gal4-LBD fused RXRalpha (unknown origin) expressed in HEK293T cells at 0.1 to 3 uM after 14 to 16 hrs in presence of RXR antagonist HX531 by dual-Glo luciferase reporter gene assay; assay type: cell-based
T4 sequence (whole entry): T1 sequence (P19793 whole entry)

[5] = target: T5, Retinoic acid receptor RXR-beta (Homo sapiens) (UniProt P28702); test: Agonist activity at Gal4-LBD fused RXRbeta (unknown origin) expressed in HEK293T cells at 0.1 to 3 uM after 14 to 16 hrs in presence of RXR antagonist HX531 by dual-Glo luciferase reporter gene assay; assay type: cell-based
T5 sequence (whole entry): T2 sequence (P28702 whole entry)

[6] = target: T6, Retinoic acid receptor RXR-gamma (Homo sapiens) (UniProt P48443); test: Agonist activity at Gal4-LBD fused RXRgamma (unknown origin) expressed in HEK293T cells at 0.1 to 3 uM after 14 to 16 hrs in presence of RXR antagonist HX531 by dual-Glo luciferase reporter gene assay; assay type: cell-based
T6 sequence (whole entry): T3 sequence (P48443 whole entry)

[7] = Agonist activity at full-length human RXR/LXR expressed in HEK293T cells at 5 uM after 14 to 16 hrs by dual-glo luciferase reporter gene assay relative to untreated control; assay type: cell-based; conditions: HEK-293T, read-out: Activity
Procedure, shortened: (§2)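 RXR:LXR or RXR:PPARγ heterodimer reporter assay with test compound alone. Activation expressed relative to 0.1% DMSO vehicle. Three independent experiments, each in duplicate; mean reported.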

[8] = organism: Homo sapiens; test: Agonist activity at full-length human PPARgamma/RXR expressed in HEK293T cells at 5 uM after 14 to 16 hrs by dual-glo luciferase reporter gene assay relative to untreated control; assay type: cell-based; procedure, shortened: as §2
[9] = Agonist activity at full-length human RXR/LXR expressed in HEK293T cells at 5 uM after 14 to 16 hrs in presence of 1 uM T0901317 by dual-glo luciferase reporter gene assay relative to T0901317; assay type: cell-based; conditions: HEK-293T, read-out: Activity
Procedure, shortened: (§3)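 Synergy format: the test compound was co-applied with the partner-receptor reference agonist at 1 μM, either T0901317 (RXR:LXR) or rosiglitazone (RXR:PPARγ). Relative synergistic activation was derived from three independent experiments, each in duplicate; mean reported.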

[10] = organism: Homo sapiens; test: Agonist activity at full-length human PPARgamma/RXR expressed in HEK293T cells at 5 uM after 14 to 16 hrs in presence of 1 uM rosiglitazone by dual-glo luciferase reporter gene assay relative to rosiglitazone; assay type: cell-based; procedure, shortened: as §3
[11] = Agonist activity at full-length human RXR/LXR expressed in HEK293T cells at 1 uM after 14 to 16 hrs by dual-glo luciferase reporter gene assay relative to untreated control; assay type: cell-based; conditions: HEK-293T, read-out: Activity; procedure, shortened: as §2
[12] = Solubility of compound at 3 mg after 24 hrs by HPLC analysis; assay type: physicochemical
[13] = Agonist activity at full-length human RXR/LXR expressed in HEK293T cells at 0.3 uM after 14 to 16 hrs by dual-glo luciferase reporter gene assay relative to untreated control; assay type: cell-based; conditions: HEK-293T, read-out: Activity; procedure, shortened: as §2
[14] = organism: Homo sapiens; test: Agonist activity at full-length human PPARgamma/RXR expressed in HEK293T cells at 0.3 uM after 14 to 16 hrs by dual-glo luciferase reporter gene assay relative to untreated control; assay type: cell-based
Procedure, shortened: (§4)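 RXR:PPARγ heterodimer reporter assay in HEK293T cells with test compound alone. Mean relative activation is taken versus 0.1% DMSO, from three independent experiments each run in duplicate.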

[15] = Agonist activity at full-length human RXR/LXR expressed in HEK293T cells at 0.3 uM after 14 to 16 hrs in presence of 1 uM T0901317 by dual-glo luciferase reporter gene assay relative to T0901317; assay type: cell-based; conditions: HEK-293T, read-out: Activity; procedure, shortened: as §3
[16] = organism: Homo sapiens; test: Agonist activity at full-length human PPARgamma/RXR expressed in HEK293T cells at 0.3 uM after 14 to 16 hrs in presence of 1 uM rosiglitazone by dual-glo luciferase reporter gene assay relative to rosiglitazone; assay type: cell-based
Procedure, shortened: (§5)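 RXR:PPARγ heterodimer reporter assay run with reference PPARγ agonist rosiglitazone (1 μM) co-applied. Read-out is mean relative synergistic activation, from three independent experiments each run in duplicate.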

[17] = target: T6, Retinoic acid receptor RXR-gamma (Homo sapiens); test: Agonist activity at Gal4-LBD fused RXRgamma (unknown origin) expressed in HEK293T cells at 30 uM after 14 to 16 hrs by dual-Glo luciferase assay; assay type: cell-based
[18] = Agonist activity at full-length human RXR/LXR expressed in HEK293T cells at 25 uM after 14 to 16 hrs by dual-glo luciferase reporter gene assay relative to untreated control; assay type: cell-based; conditions: HEK-293T, read-out: Activity; procedure, shortened: as §2
[19] = organism: Homo sapiens; test: Agonist activity at full-length human PPARgamma/RXR expressed in HEK293T cells at 25 uM after 14 to 16 hrs by dual-glo luciferase reporter gene assay relative to untreated control; assay type: cell-based; procedure, shortened: as §4
[20] = Agonist activity at full-length human RXR/LXR expressed in HEK293T cells at 25 uM after 14 to 16 hrs in presence of 1 uM T0901317 by dual-glo luciferase reporter gene assay relative to T0901317; assay type: cell-based; conditions: HEK-293T, read-out: Activity; procedure, shortened: as §3
[21] = Agonist activity at full-length human RXR/LXR expressed in HEK293T cells at 10 uM after 14 to 16 hrs by dual-glo luciferase reporter gene assay relative to untreated control; assay type: cell-based; conditions: HEK-293T, read-out: Activity; procedure, shortened: as §2
[22] = organism: Homo sapiens; test: Agonist activity at full-length human PPARgamma/RXR expressed in HEK293T cells at 10 uM after 14 to 16 hrs by dual-glo luciferase reporter gene assay relative to untreated control; assay type: cell-based; procedure, shortened: as §4
[23] = Agonist activity at full-length human RXR/LXR expressed in HEK293T cells at 10 uM after 14 to 16 hrs in presence of 1 uM T0901317 by dual-glo luciferase reporter gene assay relative to T0901317; assay type: cell-based; conditions: HEK-293T, read-out: Activity; procedure, shortened: as §3
[24] = organism: Homo sapiens; test: Agonist activity at full-length human PPARgamma/RXR expressed in HEK293T cells at 10 uM after 14 to 16 hrs in presence of 1 uM rosiglitazone by dual-glo luciferase reporter gene assay relative to rosiglitazone; assay type: cell-based; procedure, shortened: as §5
[25] = Metabolic stability in Wistar rat liver microsomes at 10 uM preincubated for 5 mins followed by microsomes addition in presence of NADPH measured up to 60 mins by HPLC analysis; assay type: ADME, Microsome; conditions: 1 h

SMILES: O=S(=O)(c1ccccc1)N(CC(F)(F)F)c1ccc(C(O)(C(F)(F)F)C(F)(F)F)cc1 [T091317]
activity at 1 µM [11]: 380%

SMILES: O=C(O)Cc1ccc(-c2cc(C(F)(F)F)cc(C(F)(F)F)c2)cc1
EC50 [1]: 80 nM
EC50 [2]: 150 nM
EC50 [3]: 220 nM
Activity [4]: inactive
Activity [5]: inactive
Activity [6]: inactive
solubility at 24 h [12]: 1.15 µg/mL (≈ 3.3 µM)
activity at 10 µM [21]: 132%
Activity [22]: 267%
activity at 10 µM [23]: 127%
Activity [24]: 154%
Stability [25]: Stable

Second part, led by results:

EC50 [1]: 470 nM
EC50 [2]: 800 nM
EC50 [3]: 3300 nM
Activity [4]: inactive
Activity [5]: inactive
Activity [6]: inactive
SMILES: CC(C)(C)c1cc(-c2ccc(CC(=O)O)cc2)cc(C(C)(C)C)c1
activity at 5 µM [7]: 89%
Activity [8]: 173%
activity at 5 µM [9]: 82%
Activity [10]: 108%

solubility at 24 h [12]: 0.3 µg/mL (≈ 0.861 µM)
SMILES: C=C(c1ccc(C(=O)O)cc1)c1cc2c(cc1C)C(C)(C)CCC2(C)C [BEXAROTENE]
activity at 0.3 µM [13]: 200%
Activity [14]: 330%
activity at 0.3 µM [15]: 665%
Activity [16]: 423%

EC50 [1]: 15500 nM
EC50 [2]: 13100 nM
Activity [17]: inactive
SMILES: O=C(O)c1cccc(-c2cc(Cl)cc(Cl)c2)c1
activity at 25 µM [18]: 67%
Activity [19]: 82%
activity at 25 µM [20]: 42%
